Calls of active or inactive are those of the source. The rule behind the calls is not given here.
Key:
Primary cortical neuron [1] = assay: Induction of microtubule stabilization in rat Primary cortical neuron cells assessed as prevention of okadaic acid induced microtubule collapse by measuring cellular acetylated alpha-tubulin level at 1 uM incubated for 8 hrs by ELISA; assay type: cell-based
In short: (§1)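 Embryonic dissociated cortical neurons (mouse or rat) plated 3 × 10^5/well on poly-D-lysine, grown 10 days, then treated 8 h with 15 nM okadaic acid plus compound or vehicle (0.25% DMSO). Homogenate AcTub measured by ELISA; one-way ANOVA versus vehicle without okadaic acid.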

Mus musculus = assay: Binding affinity to microtubule in CD-1 mouse brain assessed as increase in de-tyrosinated alpha-tubulin level at 1 mg/kg, ip qd for 2 days […]; assay type: organism-based; conditions: time 2.0 day
In short: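 CD-1 mice (n = 4 per group) got two i.p. doses 1 mg/kg, about 24 h apart, from DMSO stock diluted into 30% Kolliphor EL in PBS pH 7.4; vehicle controls. Cortex and hippocampus taken 4 h after second dose, homogenized in RIPA with protease inhibitors, PMSF, 3 μM trichostatin A; equal protein western blot for Glu-tubulin, α-tubulin, GAPDH; infrared imaging; GluTub/α-Tub ratio versus vehicle.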

Primary cortical neuron [2] = assay: Induction of microtubule stabilization in mouse Primary cortical neuron cells assessed as prevention of okadaic acid induced microtubule collapse by measuring cellular acetylated alpha-tubulin level at 10 uM incubated for 8 hrs by ELISA; assay type: cell-based; in short: as §1
Tubulin (Homo sapiens) [3] = target: T1, Tubulin (Homo sapiens) (UniProt P68371+Q9H4B7+P0DPH7+P68366+Q13509+Q71U36+P04350+Q3ZCM7+P07437+P68363+Q9BQE3+Q6PEY2+Q13885+Q9BVA1+Q9BUF5); assay: Induction of microtubule stabilization in human HEK293-A cells assessed as fold change in total alpha-tubulin level reduction at 1 uM incubated for 4 hrs by ELISA relative to control; assay type: cell-based
In short: (§2)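 QBI293 cells (2 × 10^5/well) plated overnight, then fresh medium with compound (from 4–20 mM DMSO stocks) or vehicle (0.25–0.3% DMSO) for 4 h. Whole-cell extracts normalized by BCA protein; AcTub and total α-tubulin quantified by ELISA, as fold-change versus DMSO cells; one-way ANOVA.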

Tubulin (Homo sapiens) [4] = target: T1, Tubulin (Homo sapiens); assay: Induction of microtubule stabilization in human HEK293-A cells assessed as fold change in cellular acetylated alpha-tubulin level at 10 uM incubated for 4 hrs by ELISA relative to cevipabulin; assay type: cell-based
In short: (§3)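 QBI293 cells (2 × 10^5/well) treated 4 h with compound or DMSO vehicle; AcTub in whole-cell extracts measured by ELISA with BCA protein normalization. Fold-change in AcTub relative to DMSO then expressed against change produced by positive-control reference compound at 100 nM run alongside, to correct day-to-day responsiveness.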

Tubulin (Homo sapiens) [5] = target: T1, Tubulin (Homo sapiens); assay: Induction of microtubule stabilization in human HEK293-A cells assessed as fold change as increase in cellular acetylated alpha-tubulin level at 10 uM incubated for 4 hrs by ELISA relative to control; assay type: cell-based; in short: as §2
Tubulin (Homo sapiens) [6] = target: T1, Tubulin (Homo sapiens); assay: Induction of microtubule stabilization in human HEK293-A cells assessed as fold change in cellular acetylated alpha-tubulin level at 1 uM incubated for 4 hrs by ELISA relative to cevipabulin; assay type: cell-based; in short: as §3
Tubulin (Homo sapiens) [7] = target: T1, Tubulin (Homo sapiens); assay: Induction of microtubule stabilization in human HEK293-A cells assessed as fold change in total alpha-tubulin level reduction at 10 uM incubated for 4 hrs by ELISA relative to control; assay type: cell-based; in short: as §2
Tubulin (Homo sapiens) [8] = target: T1, Tubulin (Homo sapiens); assay: Induction of microtubule stabilization in human HEK293-A cells assessed as fold change as increase in cellular acetylated alpha-tubulin level at 1 uM incubated for 4 hrs by ELISA relative to control; assay type: cell-based; in short: as §2

Structure (SMILES): CC(C)[C@@H](Nc1c(-c2c(F)cc(F)cc2F)c(Cl)nc2ncnn12)C(F)(F)F
- Activity (Primary cortical neuron [1]): inactive

Structure (SMILES): C[C@@H](Nc1c(-c2c(F)cc(C#N)cc2F)c(Cl)nc2ncnn12)C(C)(C)C
- Activity (Mus musculus): Active

Structure (SMILES): C[C@@H](Nc1c(-c2c(F)cc(C#CCCN(C)C)cc2F)c(Cl)nc2ncnn12)C(C)(C)C
- Activity (Primary cortical neuron [2]): Active
- Activity (Mus musculus): Active

Structure (SMILES): CC(C)[C@@H](C)Nc1c(-c2c(F)cc(C#CCCCO)cc2F)c(Cl)nc2ncnn12
- Activity (Primary cortical neuron [2]): Active

Structure (SMILES): C[C@@H](Nc1c(-c2c(F)cc(F)cc2F)c(Cl)nc2ncnn12)C1CC1
- fold change (FC) (Tubulin (Homo sapiens) [3]): 1.11

Structure (SMILES): C[C@@H](Nc1c(-c2c(F)cc(OCCCO)cc2F)c(Cl)nc2ncnn12)C(C)(C)C
- Activity (Primary cortical neuron [2]): inactive

Structure (SMILES): C[C@@H](Nc1c(-c2c(F)cc(F)cc2F)c(Cl)nc2ncnn12)C1(C)N=N1
- fold change (FC) (Tubulin (Homo sapiens) [4]): 0.33

Structure (SMILES): C[C@@H](Nc1c(-c2c(F)cc(C#CCCO)cc2F)c(Cl)nc2ncnn12)C(C)(C)C
- Activity (Primary cortical neuron [2]): Active
- Activity (Mus musculus): Active

Structure (SMILES): CO[C@H]1C[C@H]2CC[C@@H](C1)N2c1c(-c2ccc(F)cc2F)c(Cl)nc2ncnn12
- fold change (FC) (Tubulin (Homo sapiens) [5]): 7.43
- fold change (FC) (Tubulin (Homo sapiens) [6]): 0.54
- fold change (FC) (Tubulin (Homo sapiens) [7]): 1.38
- fold change (FC) (Tubulin (Homo sapiens) [3]): 1.12
- fold change (FC) (Tubulin (Homo sapiens) [4]): 1.11
- fold change (FC) (Tubulin (Homo sapiens) [8]): 3.65

Structure (SMILES): C[C@@H](Nc1c(-c2c(F)cc(C#CCCCO)cc2F)c(Cl)nc2ncnn12)C(C)(C)C
- Activity (Primary cortical neuron [2]): Active

Structure (SMILES): CC(C)[C@@H](C)Nc1c(-c2c(F)cc(C#CCCO)cc2F)c(Cl)nc2ncnn12
- Activity (Primary cortical neuron [2]): Active

Structure (SMILES): CC(C)[C@@H](C)Nc1c(-c2c(F)cc(F)cc2F)c(Cl)nc2ncnn12
- Activity (Primary cortical neuron [2]): Active
- Activity (Primary cortical neuron [1]): Active

Structure (SMILES): CC(C)[C@H](Nc1c(-c2c(F)cc(F)cc2F)c(Cl)nc2ncnn12)C(F)(F)F
- Activity (Primary cortical neuron [1]): inactive

Structure (SMILES): C[C@@H](Nc1c(-c2c(F)cc(OCCCN(C)C)cc2F)c(Cl)nc2ncnn12)C(C)(C)C
- Activity (Primary cortical neuron [2]): Active
